RGS4 act: RGS4 potentiators or activators, primary screen, cell-based, HEK293 M3R inducible RGS4, calcium flux. carbachol calcium flux Fluo4; hits give low values. B-score at 10 µM. actives 0.92% (n = 310,000);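 active = B-score of the integrated calcium signal more than 4 SD below the library mean, with starting fluorescence not abnormally high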;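 also: negative B-score means reduced calcium response which marks RGS4 activation or potentiation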
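Assay system: Inducible-RGS4 HEK293 cells carrying M3 receptor | Schedule: Compound preincubation 20 min at room temperature before agonist | Signal: Kinetic calcium fluorescence imaging with Fluo4-AM dye, 2 µM | Read-out basis: B score from integrated fluorescence ratio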
RGS4 inh: RGS4 inhibitors, primary screen, cell-based, HEK293 M3R inducible RGS4, calcium flux. Regulator of G-protein signaling 4 (Homo sapiens), P49798. Fluo-4 calcium flux; hits give high values; triggered by carbachol at its EC20. B-score at 10 µM. actives 0.45% (n = 310,000);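 active = B-score, a plate-corrected calcium signal, over three deviations above library mean, with baseline fluorescence within five deviations of library mean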;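 also: RGS4 expression induced by doxycycline in cells with stable M3 receptor; B-score is computed from the integrated fluorescence ratio over baseline after carbachol; higher B-score means a larger calcium signal and so more RGS4 inhibition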
Target sequence (P49798 whole entry, looked up): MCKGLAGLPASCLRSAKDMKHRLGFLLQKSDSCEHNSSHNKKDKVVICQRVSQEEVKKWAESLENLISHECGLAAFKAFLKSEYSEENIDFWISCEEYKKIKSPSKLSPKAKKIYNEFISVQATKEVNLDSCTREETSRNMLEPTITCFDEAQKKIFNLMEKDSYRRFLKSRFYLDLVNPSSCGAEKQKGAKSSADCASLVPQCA
Kir21 block: inhibitors of mouse Kir2.1 inward-rectifier potassium channel | Inward rectifier potassium channel 2 (Mus musculus), P35561 | B-score at 10 µM | actives 0.85% (n = 310,000) | HEK293-Kir2.1, FluxOR thallium flux fluorescence; hits give low values;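 active = fluorescence ratio B-score at or below minus 3 SD of library scores, with starting-brightness B-score within 2 SD, cut at about -4.2 in these data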;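 also: channel flux triggered by added potassium and thallium sulfate stimulus; B-score of peak minus minimum fluorescence over baseline after thallium stimulus; more negative B-score means stronger Kir2.1 block with less thallium influx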
Target sequence (P35561 whole entry, looked up): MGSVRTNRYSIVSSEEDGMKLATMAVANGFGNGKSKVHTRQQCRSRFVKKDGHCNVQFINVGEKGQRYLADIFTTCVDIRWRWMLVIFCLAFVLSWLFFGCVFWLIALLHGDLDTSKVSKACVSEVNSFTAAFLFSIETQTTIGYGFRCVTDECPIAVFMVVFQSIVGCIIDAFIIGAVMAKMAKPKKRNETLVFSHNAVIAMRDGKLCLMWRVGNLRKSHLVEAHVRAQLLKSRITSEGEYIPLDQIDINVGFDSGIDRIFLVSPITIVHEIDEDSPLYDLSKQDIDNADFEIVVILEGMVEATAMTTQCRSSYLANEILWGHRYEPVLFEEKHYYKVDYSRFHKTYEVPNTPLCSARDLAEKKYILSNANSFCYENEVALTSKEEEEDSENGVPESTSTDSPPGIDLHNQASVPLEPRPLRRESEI
MrgX1 antagonist: antagonists of human MrgX1 receptor, primary screen, HEK293 cells, Fluo-4 calcium flux; BAM8-22 antagonism; hits give low values; B-score at 10 µM; actives 1.3% (n = 310,000); AID 588676, 2011;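 active = calcium-response B-score plate-corrected more than 3 library SD below zero, starting fluorescence within 5 deviations, no agonist response on first addition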;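 also: peak minus trough fluorescence over baseline after final BAM8-22 challenge near maximal dose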
MrgX1 allo act: positive allosteric modulators of MrgX1, primary screen, HEK293 cells, Fluo-4 calcium flux; Mas-related G-protein coupled receptor member X1 (Homo sapiens), Q96LB2; FDSS; hits give high values; B-score at 10 µM; actives 0.63% (n = 310,000);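 active = plate-corrected calcium response at least 3 library SD above typical, normal starting fluorescence, not activating the receptor alone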;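 also: compound read alongside a low EC10 to EC30 dose of BAM8-22 agonist; peak minus trough fluorescence over baseline measured at the second addition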
MrgX1 ag: agonists of human MrgX1 receptor, primary screen, HEK293 cells, Fluo-4 calcium flux; actives 0.44% (n = 310,000); Fluo-4 calcium fluorescence, agonist mode; hits give high values; B-score at 10 µM; Mas-related G-protein coupled receptor member X1 (Homo sapiens), Q96LB2;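 active = calcium response B-score plate-corrected fluorescence ratio at least 3 library SD, with starting fluorescence B-score inside 5 SD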
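Material: MrgX1-expressing HEK293 cells; input: 15,000 cells per well; doses: test compound given as first of three sequential additions; schedule: overnight plating before 1 h dye loading; technique: Fluo-4 NW calcium-flux fluorescence, kinetic read; evaluation: baseline-normalised fluorescence change ratio, B-scored; control set: plate-wise positive and negative controls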
MrgX1 antag conf: MrgX1 receptor antagonists, duplicate retest, confirmation, HEK293 cells, Fluo-4 calcium flux | shares compounds with MrgX1 antagonist | BAM8-22 calcium flux; hits give low values | remaining BAM8-22 calcium response % of control (hits give low values), % at 10 µM | actives 19% (n = 2,300);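 active = remaining agonist calcium response no higher than 100% minus 3 SD of agonist-only control wells, with starting fluorescence near control levels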;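 also: agonist BAM8-22 given at a near maximal EC90 to ECmax level; peak minus minimum fluorescence divided by baseline after agonist addition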
HEK293 Ca flux: nonspecific calcium signal in parental HEK293, confirmation, counter-screen for MrgX1 antagonist project, parental HEK293 cells, Fluo-4 calcium flux; shares compounds with MrgX1 antagonist; Fluo-4 calcium fluorescence, FDSS; fluorescence ratio F(max-min)/F0 at 10 µM; actives 2% (n = 4,000); AID 624111, 2012;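 active = duplicate-averaged calcium fluorescence ratio at least three times the standard deviation of buffer wells, a nonspecific response in parental cells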
HEK293 Ca counter: calcium response in parental HEK293 cells, primary screen, counter-screen for MrgX1 allosteric activator project, cell-based, Fluo-4 calcium flux, duplicate. AID 624114, 2012. fluorescence ratio F(max-min)/F0 at 10 µM. actives 0.4% (n = 4,000). Fluo-4 fluorescence ratio; hits give high values. shares compounds with MrgX1 antagonist;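 active = calcium fluorescence ratio, averaged over duplicates, at least 3 SD of the buffer-well ratio, meaning a nonspecific response in receptor-free cells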;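 also: untransfected parental HEK293 lacking MrgX1 used as counterscreen for MrgX1 allosteric activators; fluorescence change taken during the second addition on a kinetic imager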
HEK293 Ca cntr2: calcium response in parental HEK293 cells, primary screen, counter-screen for MrgX1 agonist project, cell-based, Fluo-4 calcium flux, duplicate, agonist mode; actives 8.7% (n = 4,000); Fluo-4 calcium fluorescence (FDSS); hits give high values; fluorescence ratio F(max-min)/F0 at 10 µM; shares compounds with MrgX1 antagonist; AID 624115, 2012;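 active = calcium fluorescence ratio at least three times the spread of buffer wells, meaning a non-specific response in parental cells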
An asterisk follows results filed as active. Shown are actives, neighbours in structure and some others; about 4.1% of the full set was active somewhere.

How did CCN(C(=O)c1cc(Cl)ccc1OC)c1ccccc1 do in these assays?
RGS4 act: inactive; RGS4 inh: inactive; Kir21 block: -1; MrgX1 antagonist: inactive; MrgX1 allo act: inactive; MrgX1 ag: inactive

Results for CC(Cc1cccs1)NC(=S)Nc1ccc(Cl)c(Cl)c1 (centres undefined) ?
RGS4 act: inactive; RGS4 inh: inactive; Kir21 block: -0.19; MrgX1 antagonist: -6.8*; MrgX1 allo act: inactive; MrgX1 ag: inactive; MrgX1 antag conf: inactive; HEK293 Ca flux: inactive; HEK293 Ca counter: inactive; HEK293 Ca cntr2: inactive

How did CCOc1ncccc1C(=O)Nc1nnc(C)s1 do in these assays?
RGS4 act: inactive; RGS4 inh: inactive; Kir21 block: 0.06; MrgX1 antagonist: -4.8*; MrgX1 allo act: inactive; MrgX1 ag: inactive; MrgX1 antag conf: inactive; HEK293 Ca flux: inactive; HEK293 Ca counter: inactive; HEK293 Ca cntr2: inactive

Results for Cc1cccc(NC(=O)CC2CCC2)c1 ?
RGS4 act: inactive; RGS4 inh: inactive; Kir21 block: 0.69; MrgX1 antagonist: -5.8*; MrgX1 allo act: inactive; MrgX1 ag: inactive; MrgX1 antag conf: inactive; HEK293 Ca flux: inactive; HEK293 Ca counter: inactive; HEK293 Ca cntr2: inactive

Results for Cc1cc(C)nc(NC(=O)CN2C(=O)c3ccccc3S2(=O)=O)n1 ?
RGS4 act: inactive; RGS4 inh: inactive; Kir21 block: 0.19; MrgX1 antagonist: inactive; MrgX1 allo act: inactive; MrgX1 ag: inactive

How did Cc1cccc2cc3c(N)c(C(=O)N4CCc5ccccc54)sc3nc12 do in these assays?
RGS4 act: inactive; RGS4 inh: inactive; Kir21 block: 0.85; MrgX1 antagonist: -8.4*; MrgX1 allo act: inactive; MrgX1 ag: inactive; MrgX1 antag conf: inactive; HEK293 Ca flux: 0.48*; HEK293 Ca counter: inactive; HEK293 Ca cntr2: 59*

What do the screens show for `COc1ccc2[nH]c(=O)c(CN(c3ccc(C)c(C)c3)S(C)(=O)=O)cc2c1`?
RGS4 act: inactive; RGS4 inh: inactive; Kir21 block: 0.97; MrgX1 antagonist: -4.5*; MrgX1 allo act: inactive; MrgX1 ag: inactive; MrgX1 antag conf: inactive; HEK293 Ca flux: inactive; HEK293 Ca counter: inactive; HEK293 Ca cntr2: inactive

How did O=C(CSc1nnc(CNC(=O)c2ccc(F)cc2)o1)NCc1ccc2c(c1)OCO2 do in these assays?
RGS4 act: inactive; RGS4 inh: inactive; Kir21 block: -0.3; MrgX1 antagonist: -7.6*; MrgX1 allo act: inactive; MrgX1 ag: inactive; MrgX1 antag conf: inactive; HEK293 Ca flux: inactive; HEK293 Ca counter: inactive; HEK293 Ca cntr2: inactive

Results for CC(/C=C/c1ccccc1)NC(N)=O (centres undefined) ?
RGS4 act: inactive; RGS4 inh: inactive; Kir21 block: -0.13; MrgX1 antagonist: -5.8*; MrgX1 allo act: inactive; MrgX1 ag: inactive; MrgX1 antag conf: inactive; HEK293 Ca flux: inactive; HEK293 Ca counter: inactive; HEK293 Ca cntr2: inactive

Results for CC(NC(=O)OCc1ccccc1)C(=O)OCN1C(=O)c2ccccc2C1=O (centres undefined) ?
RGS4 act: inactive; RGS4 inh: inactive; Kir21 block: -0.4; MrgX1 antagonist: inactive; MrgX1 allo act: inactive; MrgX1 ag: inactive

Results for O=C(O)c1cc(/C=C/C(=O)c2cc(F)ccc2O)c2c(c1)COCO2 ?
MrgX1 antagonist: inactive; MrgX1 allo act: inactive; MrgX1 ag: inactive

Results for CCC(C)c1ccc(OCC(=O)O)cc1 (centres undefined) ?
RGS4 act: inactive; RGS4 inh: inactive; Kir21 block: -1.4; MrgX1 antagonist: -6.9*; MrgX1 allo act: inactive; MrgX1 ag: inactive; MrgX1 antag conf: inactive; HEK293 Ca flux: inactive; HEK293 Ca counter: inactive; HEK293 Ca cntr2: inactive

What do the screens show for `COc1ccc(NC2=C(Cl)C(=O)N(c3ccccc3)C2=O)c(OC)c1`?
RGS4 act: inactive; RGS4 inh: inactive; Kir21 block: 1.2; MrgX1 antagonist: inactive; MrgX1 allo act: inactive; MrgX1 ag: inactive

How did COc1ccc(C(=O)NNC(=O)c2cc3cccc(OC)c3oc2=O)cc1 do in these assays?
RGS4 act: inactive; RGS4 inh: inactive; Kir21 block: -0.09; MrgX1 antagonist: inactive; MrgX1 allo act: inactive; MrgX1 ag: inactive

How did Cc1ccc(N(C(=O)CNC(=O)c2ccco2)C(C(=O)NC2CCCC2)c2cccnc2)cc1F (centres undefined) do in these assays?
RGS4 act: inactive; RGS4 inh: inactive; Kir21 block: -0.01; MrgX1 antagonist: inactive; MrgX1 allo act: inactive; MrgX1 ag: inactive

What do the screens show for `COc1ccc(-n2ccnc2CN2CCCC(CO)(Cc3cccc(OC)c3)C2)cc1` (centres undefined)?
RGS4 act: inactive; RGS4 inh: inactive; Kir21 block: -2; MrgX1 antagonist: inactive; MrgX1 allo act: inactive; MrgX1 ag: inactive

Results for COc1ccc(OCCC(=O)OCC(=O)Nc2ccc(Br)cc2)cc1 ?
RGS4 act: inactive; RGS4 inh: inactive; Kir21 block: -0.41; MrgX1 antagonist: inactive; MrgX1 allo act: inactive; MrgX1 ag: inactive

How did Cc1cccn2c(=O)c(/C=C3\SC(=S)NC3=O)c(NCCCN3CCOCC3)nc12 do in these assays?
RGS4 act: inactive; RGS4 inh: inactive; Kir21 block: -0.49; MrgX1 antagonist: inactive; MrgX1 allo act: inactive; MrgX1 ag: inactive

How did CCCCNC(=O)c1ccc2c(c1)ncn2C1CCCCC1 do in these assays?
RGS4 act: inactive; RGS4 inh: inactive; Kir21 block: -0.64; MrgX1 antagonist: inactive; MrgX1 allo act: inactive; MrgX1 ag: inactive

Screens as filed in PubChem BioAssay.
